Measurements reported in ChEMBL document CHEMBL3877306, “Triazole Ureas Act as Diacylglycerol Lipase Inhibitors and Prevent Fasting-Induced Refeeding” (J Med Chem, 2017).

Key:
[1] = target: T1, Diacylglycerol lipase-alpha (Homo sapiens, UniProt Q9Y4D2); assay: Inhibition of full length recombinant human DAGLalpha expressed in HEK293T cell membranes using PNP butyrate as substrate by colorimetric assay; set-up: species or system HEK-293T
T1 sequence (Q9Y4D2 whole entry): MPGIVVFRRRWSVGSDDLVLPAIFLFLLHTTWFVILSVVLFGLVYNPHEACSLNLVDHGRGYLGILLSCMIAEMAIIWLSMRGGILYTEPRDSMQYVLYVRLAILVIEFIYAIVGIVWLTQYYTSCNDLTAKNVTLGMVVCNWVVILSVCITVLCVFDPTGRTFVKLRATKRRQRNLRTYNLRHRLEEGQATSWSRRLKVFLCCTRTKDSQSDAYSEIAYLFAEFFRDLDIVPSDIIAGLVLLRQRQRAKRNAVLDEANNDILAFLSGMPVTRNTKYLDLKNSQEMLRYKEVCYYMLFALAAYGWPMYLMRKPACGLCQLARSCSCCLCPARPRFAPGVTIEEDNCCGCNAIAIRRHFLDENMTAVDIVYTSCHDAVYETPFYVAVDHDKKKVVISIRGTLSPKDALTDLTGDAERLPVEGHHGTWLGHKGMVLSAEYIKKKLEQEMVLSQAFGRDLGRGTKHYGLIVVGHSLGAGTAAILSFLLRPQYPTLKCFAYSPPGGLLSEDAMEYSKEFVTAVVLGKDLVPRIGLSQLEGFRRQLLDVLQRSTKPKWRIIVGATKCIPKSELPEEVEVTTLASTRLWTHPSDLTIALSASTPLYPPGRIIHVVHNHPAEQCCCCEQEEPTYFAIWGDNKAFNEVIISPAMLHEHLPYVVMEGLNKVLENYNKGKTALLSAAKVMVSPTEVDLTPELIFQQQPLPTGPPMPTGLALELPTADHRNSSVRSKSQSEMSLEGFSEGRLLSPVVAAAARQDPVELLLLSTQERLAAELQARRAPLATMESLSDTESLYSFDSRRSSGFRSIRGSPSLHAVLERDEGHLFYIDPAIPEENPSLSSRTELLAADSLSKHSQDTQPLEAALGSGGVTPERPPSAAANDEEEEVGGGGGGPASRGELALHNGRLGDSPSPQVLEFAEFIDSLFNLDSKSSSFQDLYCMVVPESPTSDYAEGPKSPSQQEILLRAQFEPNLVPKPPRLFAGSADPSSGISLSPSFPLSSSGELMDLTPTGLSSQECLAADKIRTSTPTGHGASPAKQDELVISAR
Summary of the method: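 Membranes from HEK293T cells transiently transfected with human DAGLα (PEI transfection, harvested at 72 h), used at 0.05 µg/µL final protein in 50 mM HEPES pH 7.2. Activity was read colorimetrically from para-nitrophenylbutyrate hydrolysis. n = 4, mean ± SEM.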

[2] = target: T2, Monoacylglycerol lipase ABHD6 (Homo sapiens, UniProt Q9BV23); assay: Inhibition of human ABHD6 using 2-AG as natural substrate by fluorescence based assay
T2 sequence (Q9BV23 whole entry): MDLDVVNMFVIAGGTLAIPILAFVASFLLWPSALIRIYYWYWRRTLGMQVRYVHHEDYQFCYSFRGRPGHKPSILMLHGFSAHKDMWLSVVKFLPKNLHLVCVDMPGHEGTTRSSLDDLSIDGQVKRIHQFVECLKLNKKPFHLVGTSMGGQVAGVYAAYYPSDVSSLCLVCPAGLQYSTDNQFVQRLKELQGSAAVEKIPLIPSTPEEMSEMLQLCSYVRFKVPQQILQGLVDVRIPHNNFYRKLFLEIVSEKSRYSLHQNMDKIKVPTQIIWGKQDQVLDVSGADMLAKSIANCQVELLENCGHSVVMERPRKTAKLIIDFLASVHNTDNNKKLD
Summary of the method: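 Coupled fluorescence assay: 2-AG hydrolysis detected via glycerol kinase, glycerol-3-phosphate oxidase and HRP (0.2 U/mL each), 0.125 mM ATP and 10 µM Amplifu Red. Conditions: 25 µM 2-AG, 0.5% acetonitrile, 5% DMSO, ABHD6 membrane protein 40 µg/mL final. n = 4.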

[3] = target: T3, Diacylglycerol lipase-alpha (Mus musculus) (UniProt Q6WQJ1); assay: (§1) Inhibition of MB064 probe binding to DAGLalpha in mouse brain membrane proteome preincubated for 30 mins followed by MB064 probe addition measured after 20 mins by gel-based competitive activity based protein profiling assay; format: cell membranes
T3 sequence (whole entry): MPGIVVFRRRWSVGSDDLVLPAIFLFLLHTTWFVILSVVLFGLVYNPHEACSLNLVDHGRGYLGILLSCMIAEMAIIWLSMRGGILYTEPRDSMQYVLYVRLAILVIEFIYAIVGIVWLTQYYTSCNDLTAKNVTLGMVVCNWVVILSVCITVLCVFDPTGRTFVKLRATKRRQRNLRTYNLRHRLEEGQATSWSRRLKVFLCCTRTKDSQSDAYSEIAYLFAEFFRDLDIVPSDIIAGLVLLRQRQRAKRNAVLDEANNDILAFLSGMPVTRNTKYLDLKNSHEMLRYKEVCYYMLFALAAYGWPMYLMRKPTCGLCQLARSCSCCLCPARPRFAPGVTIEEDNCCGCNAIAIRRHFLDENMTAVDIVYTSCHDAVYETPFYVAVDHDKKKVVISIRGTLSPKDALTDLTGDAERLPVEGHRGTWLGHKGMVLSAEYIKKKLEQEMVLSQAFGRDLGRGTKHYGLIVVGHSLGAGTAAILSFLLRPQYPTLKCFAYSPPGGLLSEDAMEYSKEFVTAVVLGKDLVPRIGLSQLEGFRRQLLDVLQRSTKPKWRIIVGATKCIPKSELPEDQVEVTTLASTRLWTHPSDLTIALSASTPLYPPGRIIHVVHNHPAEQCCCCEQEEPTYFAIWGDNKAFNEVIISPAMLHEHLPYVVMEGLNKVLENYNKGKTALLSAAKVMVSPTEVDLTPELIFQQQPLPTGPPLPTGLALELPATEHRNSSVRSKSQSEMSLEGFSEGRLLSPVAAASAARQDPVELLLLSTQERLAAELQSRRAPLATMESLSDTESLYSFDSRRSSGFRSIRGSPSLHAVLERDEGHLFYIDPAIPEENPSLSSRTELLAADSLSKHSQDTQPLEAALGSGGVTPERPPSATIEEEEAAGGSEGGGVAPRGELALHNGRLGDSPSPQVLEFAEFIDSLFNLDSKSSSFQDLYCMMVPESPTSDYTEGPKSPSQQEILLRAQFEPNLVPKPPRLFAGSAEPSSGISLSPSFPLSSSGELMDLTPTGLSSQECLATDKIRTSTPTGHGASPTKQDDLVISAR
Summary of the method: (§2)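 Mouse brain membrane proteome (2 mg/mL) preincubated with inhibitor or DMSO vehicle for 30 min at r.t., then labelled with MB064 at 250 nM final for 20 min at r.t. and quenched in Laemmli buffer. Fluorescent bands were quantified against vehicle set to 100%, and IC50 was taken from a variable-slope log(inhibitor) vs normalized response fit. n = 3.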

[4] = target: T4, Diacylglycerol lipase-alpha (Mus musculus, UniProt Q6WQJ1); assay: as §1; format: cell membranes; summary of the method: as §2
T4 sequence (Q6WQJ1 whole entry): T3 sequence (whole entry)

[5] = target: T5, Monoacylglycerol lipase ABHD6 (Mus musculus, UniProt Q8R2Y0); assay: Inhibition of MB064 probe binding to ABHD6 in mouse brain membrane proteome preincubated for 30 mins followed by MB064 probe addition measured after 20 mins by gel-based competitive activity based protein profiling assay; format: cell membranes; summary of the method: as §2
T5 sequence (Q8R2Y0 whole entry): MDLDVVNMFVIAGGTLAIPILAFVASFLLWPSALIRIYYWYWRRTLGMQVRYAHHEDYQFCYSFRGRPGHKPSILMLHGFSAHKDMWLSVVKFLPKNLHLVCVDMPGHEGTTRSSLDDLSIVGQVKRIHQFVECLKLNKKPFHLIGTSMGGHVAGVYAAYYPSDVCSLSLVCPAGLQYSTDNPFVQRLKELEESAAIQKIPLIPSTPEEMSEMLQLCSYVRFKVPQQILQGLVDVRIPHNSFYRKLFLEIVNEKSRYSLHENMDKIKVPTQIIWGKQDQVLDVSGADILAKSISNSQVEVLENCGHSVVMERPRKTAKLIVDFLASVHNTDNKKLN

Mus musculus = organism: Mus musculus; assay: Selectivity ratio of IC50 for ABHD6 in mouse brain membrane proteome to IC50 for DAGLalpha in mouse brain membrane proteome; format: cell membranes
Summary of the method: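 Ratio of DAGLα and ABHD6 […] values, both from competitive gel ABPP in mouse brain membrane proteome. Inhibitor was preincubated 30 min at r.t., then MB064 (250 nM final) was added for 20 min. Band intensities were normalized to vehicle and fitted with a variable-slope curve. n = 3.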

Row | IC50 [1] [nM] | IC50 [2] [nM] | inhibition [3] | IC50 [4] [nM] | IC50 [5] [nM] | Ratio IC50 (Mus musculus) | Compound
1 | 7.94 | 158 |  |  |  |  | O=C(N1CCCCC1COc1ccccc1)n1ncc(C(O)(c2ccccc2)c2ccccc2)n1 (stereo not given)
2 | 5.01 | 200 |  |  |  |  | O=C(N1CCCCC1COc1ccc(F)cc1)n1ncc(C(O)(c2ccc(F)cc2)c2ccc(F)cc2)n1 (stereo not given)
3 | 6.31 | 251 |  |  |  |  | O=C(N1CCCCC1COc1ccc(F)cc1)n1ncc(C(O)(c2ccccc2)c2ccccc2)n1 (stereo not given)
4 | 5.01 | 251 |  |  |  |  | COc1ccc(CC2CCCCN2C(=O)n2ncc(C(O)(c3ccc(F)cc3)c3ccc(F)cc3)n2)cc1 (stereo not given)
5 | 20 | 2510 | Dose-dependent effect | 79.4 | > 10000 | 145 | O=C(N1C[C@@H](OCC2CC2)CC[C@@H]1Cc1ccccc1)n1ncc(C(O)(c2ccc(F)cc2)c2ccc(F)cc2)n1
6 | 0.631 | 39.8 | Dose-dependent effect | 2 | 316 | 160 | O=C(N1C[C@H](OCC2CC2)CC[C@@H]1Cc1ccccc1)n1ncc(C(O)(c2ccc(F)cc2)c2ccc(F)cc2)n1
7 | 0.794 | 50.1 | Dose-dependent effect | 2 | 50.1 | 25 | CO[C@@H]1CC[C@H](Cc2ccccc2)N(C(=O)n2ncc(C(O)(c3ccc(F)cc3)c3ccc(F)cc3)n2)C1
8 | 1580 | 3160 |  |  |  |  | O=C(N1CCCCC1Cc1ccccc1)n1ncc(C2(O)CCCCC2)n1 (stereo not given)
9 | 12.6 | > 10000 |  |  |  |  | COC(c1ccc(F)cc1)(c1ccc(F)cc1)c1cnn(C(=O)N2CCCCC2Cc2ccccc2)n1 (stereo not given)
10 | 3.16 | 158 |  |  |  |  | COc1cccc(CC2CCCCN2C(=O)n2ncc(C(O)(c3ccc(F)cc3)c3ccc(F)cc3)n2)c1 (stereo not given)
11 | 5010 | > 10000 |  |  |  |  | CC(C)(O)c1cnn(C(=O)N2CCCCC2Cc2ccccc2)n1 (stereo not given)
12 | 0.794 |  |  |  |  |  | O=C(N1CCCC[C@@H]1Cc1ccccc1)n1ncc(C(O)(c2ccc(F)cc2)c2ccc(F)cc2)n1
13 | 3980 |  |  |  |  |  | CCC1CCCCN1C(=O)n1ncc(-c2ccc(-c3ccccc3)cc2)n1 (stereo not given)
14 | 5.01 | 200 |  |  |  |  | O=C(N1CCCCC1COc1ccccc1)n1ncc(C(O)(c2ccc(F)cc2)c2ccc(F)cc2)n1 (stereo not given)
15 | 20 | 251 |  |  |  |  | O=C(N1C[C@@H](O)C=C[C@@H]1Cc1ccccc1)n1ncc(C(O)(c2ccc(F)cc2)c2ccc(F)cc2)n1
16 | 398 | 3160 |  |  |  |  | CC(O)(c1ccccc1)c1cnn(C(=O)N2CCCCC2Cc2ccccc2)n1 (stereo not given)
17 | 158 | 3160 |  |  |  |  | O=C(N1CCCCC1Cc1ccccc1)n1ncc(C(O)(c2ccccn2)c2ccccn2)n1 (stereo not given)
18 | 7.94 | 126 | Dose-dependent effect | 79.4 | 398 | 5 | CO[C@H]1CC[C@H](Cc2ccccc2)N(C(=O)n2ncc(C(O)(c3ccc(F)cc3)c3ccc(F)cc3)n2)C1
19 | 1 | 25.1 |  |  |  |  | O=C(N1CCCCC1Cc1ccccc1)n1ncc(C(O)(c2ccc(F)cc2)c2ccc(F)cc2)n1 (stereo not given)
20 | 12.6 | 39.8 |  |  |  |  | O=C(N1C[C@H](O)C=C[C@@H]1Cc1ccccc1)n1ncc(C(O)(c2ccc(F)cc2)c2ccc(F)cc2)n1
21 | 6310 | 200 |  |  |  |  | O=C(N1C[C@@H](O)CC[C@@H]1Cc1ccccc1)n1ncc(C(O)(c2ccc(F)cc2)c2ccc(F)cc2)n1
22 | 100 | 7940 |  |  |  |  | O=C(N1CCCCC1Cc1ccccc1)n1ncc(C(O)(C2CCCCC2)C2CCCCC2)n1 (stereo not given)
23 | 20 | 158 |  |  |  |  | O=C(N1C[C@H](O)CC[C@@H]1Cc1ccccc1)n1ncc(C(O)(c2ccc(F)cc2)c2ccc(F)cc2)n1
